Measured values taken from ChEMBL document CHEMBL1156237, “Antiviral activity of benzimidazole derivatives. II. Antiviral activity of 2-phenylbenzimidazole derivatives” (Bioorg Med Chem, 2010).
pEC50, pIC50: −log10 of the molar value. The source made the active and inactive calls.

Experiments:
[1] = Cytotoxicity against african green monkey Vero cells; assay type: cell-based; details: chlorocebus sabaeus
Method in brief: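 Vero 76 monolayers exposed to serial compound dilutions, run in parallel on the same 24-well plates as the plaque-reduction assays. CC50 is the concentration reducing viability of mock-infected cells by 50%.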

[2] = (§1) Cytotoxicity against human MT4 cells after 96 hrs by MTT assay; assay type: cell-based; details: MT4 cells
Method in brief: (§2)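 Exponentially growing MT-4 cells at 1 × 10^5 cells/mL in RPMI-1640 with 10% FCS, exposed to serial compound dilutions at 37 °C, 5% CO2. Viability by MTT after 96 h; CC50 is the concentration reducing viability of mock-infected cells by 50%.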

[3] = system: Bovine viral diarrhea virus 1; experiment: Antiviral activity against Bovine viral diarrhea virus NADL infected in MDBK cells assessed as protection from virus-induced cytopathogenicity after 3 to 4 days by MTT method; assay type: functional, organism-based, Bovine viral diarrhea virus 1-NADL
Method in brief: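 Cytopathogenicity protection assay. MDBK cells at 3 × 10^4/well, grown overnight to confluence. Infected with BVDV NADL at m.o.i. 0.01 in MEM-E with 0.5% inactivated FBS, 1 mM Na pyruvate and 1% kanamycin. Serial compound dilutions added after 1 h. After 3–4 days at 37 °C, viability read by MTT; EC50 is the concentration giving 50% protection.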

[4] = system: Mammalian orthoreovirus 1; experiment: Antiviral activity against Reovirus 1 3651 infected in BHK21 cells assessed as protection from virus-induced cytopathogenicity after 3 to 4 days by MTT method; assay type: functional, organism-based; details: BHK-21
[5] = system: Vaccinia virus; experiment: Antiviral activity against Vaccinia virus Elstree-Lister infected in african green monkey Vero cells after 3 days by plaque reduction assay; assay type: functional, organism-based; details: Orthopoxvirus vaccinia; for pEC50: 72 h
[6] = Selectivity index, ratio of CC50 for human MT4 cells to EC50 for Human coxsackievirus B2 Ohio-1; assay type: toxicity, cell-based; details: read-out: Ratio CC50/EC50
[7] = system: Coxsackievirus B2; experiment: Antiviral activity against Human coxsackievirus B2 Ohio-1 infected in african green monkey Vero cells after 3 days by plaque reduction assay; assay type: functional, organism-based, Coxsackievirus B2 (strain Ohio-1)
Method in brief: (§3)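 Plaque reduction assay. Vero 76 cells at 2 × 10^5/well, grown overnight to confluence in D-MEM with 10% FBS. Infected 2 h with 50–100 PFU/well, unadsorbed virus removed. Overlay of D-MEM with 1% inactivated FBS and 0.75% methylcellulose, with or without serial compound dilutions. Incubated at 37 °C for 3 days (HSV-1 KOS, CVB-2 Ohio-1) or 5 days (RSV A2). Fixed and stained with crystal violet in 50% ethanol; plaques counted; EC50 by linear regression.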

[8] = Cytotoxicity against BHK cells after 48 to 96 hrs by MTT assay; assay type: cell-based, Mesocricetus auratus; details: hamster
Method in brief: (§4)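 Cell seeding: MDBK at 6 × 10^5 cells/mL in MEM-E with 10% horse serum and 1 mM Na pyruvate; BHK at 1 × 10^6 cells/mL in MEM-E with 10% FBS. Serial compound dilutions, 37 °C, 5% CO2. Viability of mock-infected cells by MTT after 48–96 h; CC50 is the concentration reducing viability by 50%.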

[9] = system: Poliovirus 1; experiment: Antiviral activity against Polio virus type1 Sabin strain Chat infected in african green monkey Vero cells after 2 days by plaque reduction assay; assay type: functional, organism-based, Human poliovirus 1 strain Sabin; details: Enterovirus C, 48 h
[10] = system: Vesicular stomatitis virus; experiment: Antiviral activity against VSV Indiana lab infected in african green monkey Vero cells after 2 days by plaque reduction assay; assay type: functional, organism-based
[11] = system: Human alphaherpesvirus 1; experiment: Antiviral activity against HSV1 KOS infected in african green monkey Vero cells after 3 days by plaque reduction assay; assay type: functional, organism-based; details: Human alphaherpesvirus 1, KOS, 72 h; method in brief: as §3
[12] = system: Human immunodeficiency virus 1; experiment: Antiviral activity against HIV1 3B infected in human MT4 cells assessed as protection from virus-induced cytopathogenicity after 4 days by MTT method; assay type: functional, organism-based
Method in brief: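 MT-4 cells, 1 × 10^4/well in RPMI with or without serial compound dilutions, infected with HIV-1 IIIB, 100 CCID50 (m.o.i. 0.01). Protection from virus-induced cytopathogenicity read by MTT.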

[13] = system: Yellow fever virus; experiment: Antiviral activity against Yellow fever virus 17D infected in BHK cells assessed as protection from virus-induced cytopathogenicity after 3 to 4 days by MTT method; assay type: functional, organism-based
[14] = Selectivity index, ratio of CC50 for african green monkey Vero cells to EC50 for Human coxsackievirus B2 Ohio-1; assay type: toxicity, cell-based; details: read-out: Ratio CC50/EC50
[15] = system: Respiratory syncytial virus; experiment: Antiviral activity against RSV A2 infected in african green monkey Vero cells after 5 days by plaque reduction assay; assay type: functional, organism-based; details: for pEC50: human respiratory syncytial virus, A2, Vero, 120 h; method in brief: as §3
[16] = Cytotoxicity against MDBK cells after 48 to 96 hrs by MTT assay; assay type: cell-based, Bos taurus; details: cattle; method in brief: as §4
[17] = system: Bovine viral diarrhea virus 1; experiment: Antiviral activity against Bovine viral diarrhea virus NADL infected in MDBK cells assessed as inhibition of post viral entry pre-budding stage of replication administered at 13 hrs post infection measured after 24 to 36 hrs by plaque reduction assay; assay type: functional, organism-based; details: Bovine viral diarrhea virus 1-NADL
Method in brief: (§5)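 MDBK monolayers inoculated at room temperature with BVDV NADL, 300 PFU (m.o.i. 0.01 PFU/cell), 60 min adsorption, washed, kept in MEM-E + 1 mM Na pyruvate + 0.5% inactivated FBS at 37 °C. Medium containing 10× compound added for one window (−1–0, 0–2, 2–4 … 12–14 h), then washed out and fresh medium given. CPE scored at 24–36 h; viral titre by plaque assay.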

[18] = system: Hepatitis C virus; experiment: Inhibition of HCV 1b NS5B Cdelta21 RNA dependent RNA polymerase expressed in Escherichia coli after 30 mins by fluorescence assay; assay type: functional, Hepatitis C virus subtype 1b; details: 0.5 h
Method in brief: (§6)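 N-His-tagged NS5B from E. coli Rosetta2(DE3)pLysS (BVDV C-terminal Δ24; HCV1b Δ21), Ni-NTA purified, 500–600 ng per 20 µL reaction. Template 10 µg/mL poly(rC), primer 0.1 µg/mL oligo(rG)12, substrate 80 µM GTP; 20 mM Tris pH 7.0, 0.5 mM MnCl2 or 5 mM MgCl2, 5% DMSO. Enzyme pre-incubated with drug 30 min at room temperature.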

[19] = Selectivity index, ratio of CC50 for human MT4 cells to EC50 for Bovine viral diarrhea virus NADL; assay type: toxicity, cell-based; details: read-out: Ratio CC50/EC50
[20] = Inhibition of Bovine viral diarrhea virus NADL NS5B Cdelta24 RNA dependent RNA polymerase expressed in Escherichia coli after 30 mins by fluorescence assay; set-up: species or system Bovine viral diarrhea virus 1-NADL; method in brief: as §6
[21] = Selectivity index, ratio of CC50 for MDBK cells to EC50 for Bovine viral diarrhea virus NADL; assay type: toxicity, cell-based; details: cattle, read-out: Ratio CC50/EC50
[22] = system: Bovine viral diarrhea virus 1; experiment: Antiviral activity against Bovine viral diarrhea virus NADL infected in MDBK cells assessed as inhibition of viral replication administered up to 4 hrs post infection measured after 24 to 36 hrs by plaque reduction assay; assay type: functional, organism-based; details: Bovine viral diarrhea virus 1-NADL; method in brief: as §5
[23] = system: Hepatitis C virus; experiment: Antiviral activity against HCV Con1 expressed in human HuH7 cells assessed as NS4A expression after 72 hrs by ELISA-based replicon assay; assay type: functional, organism-based, Hepacivirus hominis; details: isolate Con1, Huh-7, 72 h
Method in brief: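 GS4.1 cells (Huh-7 carrying HCV Con1 subgenomic replicon) at 7.5 × 10^3/well. Ten twofold compound dilutions (top 75 µM), 0.5% DMSO, 72 h at 37 °C; replicon-free Huh-7 as negative control. NS4A measured by ELISA with anti-NS4A mAb A-236, peroxidase secondary and o-phenylenediamine, absorbance 492 nm. EC50 by four-parameter sigmoidal fit.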

[24] = system: Bovine viral diarrhea virus 1; experiment: Antiviral activity against Bovine viral diarrhea virus NADL infected in MDBK cells assessed as protection from virus-induced cytopathogenicity administered up to 6 hrs post infection measured after 24 to 36 hrs by plaque reduction assay; assay type: functional, organism-based; details: Bovine viral diarrhea virus 1-NADL; method in brief: as §5
[25] = Cytotoxicity against human HuH7 cells after 72 hrs; assay type: cell-based, Huh-7
Method in brief: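 GS4.1 replicon cells treated as in the replicon assay (twofold dilutions up to 75 µM, 72 h). Viability by CellTiter 96 AQueous One Solution; CC50 from % cytotoxicity versus concentration.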

[26] = system: MT4; experiment: as §1; assay type: cell-based; details: mt4, 96 h, 96 h; method in brief: as §2
[27] = Bovine viral diarrhea virus isolates and strains, MDBK

SMILES	CC50 [1] [µM]	CC50 at 96 h [2] [µM]	pEC50 [3, 27]	selectivity ratio [6]	pEC50 ([7]; Enterovirus B, Vero, 72 h)	CC50 [8] [µM]	pEC50 [9]	Activity [10]	pEC50 [11]	Activity [12]	pEC50 [13]	selectivity ratio [14]	CC50 ([16]; MDBK cells) [µM]	selectivity ratio [19]	selectivity ratio [21]	also measured
CC(=O)Nc1ccc(-c2nc3cc(C(F)(F)F)ccc3n2C)cc1	> 100	15	< 4.34	6	5.60	> 100	4.85	inactive	4.31	inactive	< 4.00	> 40	46	–	–	Activity [4]: inactive; Activity [5]: inactive; Activity [15]: inactive
CC(=O)Nc1ccc(-c2nc3cc([N+](=O)[O-])ccc3[nH]2)cc1	> 100	> 100	6.10	–	< 4.00	> 100	< 4.00	inactive	< 4.00	inactive	< 4.00	–	> 100	> 125	> 125	Activity [17]: Active; pIC50 [18]: 4.52; pIC50 [20]: 4.92; Activity [22]: Active; pEC50 [23]: 4.42; Activity [24]: Active; CC50 at 72 h [25]: > 90 µM
Nc1ccc(-c2nc3cc([N+](=O)[O-])ccc3[nH]2)cc1	> 100	100	5.82	–	< 4.00	> 100	< 4.00	inactive	< 4.00	inactive	< 4.00	–	79	67	53	pIC50 [18]: 4.48; pIC50 [20]: 4.74
Nc1ccc(-c2nc3cc(Cl)c(Cl)cc3[nH]2)cc1	≥ 100	17	6.00	–	4.96	30	< 4.00	inactive	4.55	inactive	< 4.52	–	7.5	17	7.5	pEC50 [15]: 5.00
CC(=O)Nc1ccc(-c2nc3cc(Cl)c(Cl)cc3[nH]2)cc1	> 100	> 100	6.00	–	< 4.00	> 100	< 4.00	inactive	< 4.00	inactive	< 4.00	–	58	> 100	58	pIC50 [18]: 5.30; pIC50 [20]: 5.52; pEC50 [23]: 4.49; CC50 at 72 h [25]: > 75 µM
CC(=O)Nc1ccc(-c2nc3cc(C(F)(F)F)ccc3[nH]2)cc1	50	19	5.89	6.3	5.52	53	4.80	inactive	5.15	inactive	< 4.28	17	50	15	39	–
COc1cccc(-c2nc3cc(C(F)(F)F)ccc3[nH]2)c1	> 100	19	< 4.55	4.8	5.40	90	< 4.00	inactive	4.92	inactive	< 4.05	> 25	28	–	–	pEC50 [5]: < 4.00; pEC50 [15]: 5.15
CCC(=O)Nc1ccc(-c2nc3cc(C(F)(F)F)ccc3[nH]2)cc1	> 100	≥ 100	< 4.00	≥ 25	5.40	100	< 4.00	inactive	< 4.00	inactive	< 4.00	> 25	> 100	–	–	–
CCN(CC)CC(=O)Nc1ccc(-c2nc3cc(C(F)(F)F)ccc3[nH]2)cc1	24	8	5.70	–	< 4.62	23	< 4.62	inactive	4.62	inactive	5.15	–	13	4	6.5	–
COc1cc(OC)cc(-c2nc3cc(C(F)(F)F)ccc3[nH]2)c1	> 100	19	< 4.00	6.3	5.52	> 100	< 4.00	inactive	< 4.00	inactive	< 4.00	> 33	> 100	–	–	pEC50 [5]: < 4.00; pEC50 [15]: 5.00
O=C(CN1CCCC1)Nc1ccc(-c2nc3cc(Cl)c(Cl)cc3[nH]2)cc1	> 100	8	5.60	5.3	5.82	64	4.60	inactive	< 4.00	inactive	< 4.19	> 67	16	–	–	–
O=C(CN1CCOCC1)Nc1ccc(-c2nc3cc(Cl)c(Cl)cc3[nH]2)cc1	> 100	–	–	–	–	> 100	–	inactive	–	inactive	< 4.00	–	–	–	–	CC50 [26]: > 100 µM; pEC50 ([3]; mdbk): < 4.00; pEC50 ([7]; vero): < 4.00; CC50 ([16]; mdbk): > 100 µM
